Compound activity as filed in PubChem.
Rows were chosen to be rich in hits. Some 8.8% of all compounds tested hit in one or more screens of this group.
RORa activator – activates the human nuclear receptor RORA. CHO-K1 Gal4-RORA LBD luciferase reporter, luminescence; percent increase over mock-subtracted basal signal. activation, % at 10 µM. actives 1.5% (n = 65,000). AID 560;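 active means activation above the mean of all tested compounds plus 3 SD, cut at about 49% in these data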;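 further: 0% = DMSO-treated RORA cells and 100% = added signal equal to DMSO minus mock-transfected cells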
M1 antagonist – blocks the rat M1 muscarinic receptor response to acetylcholine. B-score at 10 µM. CHO-M1 cells, Fluo-4 calcium, ACh EC80 antagonist mode; hits give low values. P08482. actives 3.4% (n = 64,000). AID 628;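 active means calcium fluorescence response, raw or row-and-column corrected B-score, differing from the plate sample mean either way at a set confidence level, mostly lower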
Target sequence (P08482 whole entry, looked up): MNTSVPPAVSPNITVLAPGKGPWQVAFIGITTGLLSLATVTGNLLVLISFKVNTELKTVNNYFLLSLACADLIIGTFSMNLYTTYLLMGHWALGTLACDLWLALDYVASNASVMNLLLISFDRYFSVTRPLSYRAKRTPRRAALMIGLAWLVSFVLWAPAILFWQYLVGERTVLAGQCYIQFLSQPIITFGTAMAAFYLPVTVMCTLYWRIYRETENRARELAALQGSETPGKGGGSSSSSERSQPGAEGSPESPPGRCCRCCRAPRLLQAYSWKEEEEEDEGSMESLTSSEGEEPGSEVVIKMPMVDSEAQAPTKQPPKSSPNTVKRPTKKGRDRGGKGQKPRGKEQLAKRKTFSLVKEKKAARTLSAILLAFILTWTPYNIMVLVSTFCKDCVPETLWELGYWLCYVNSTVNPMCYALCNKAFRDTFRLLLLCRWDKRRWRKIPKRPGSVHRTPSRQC
S1P3 ag – agonists of human S1P3 receptor; AID 373; actives 0.1% (n = 60,000); activation, % at 4.5 µM; Q99500; S1P3 NFAT-BLA reporter cells, agonism, FRET ratio; relative to 1 µM S1P, basal subtracted;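 active means activation above the screen-wide mean plus 3 SD, cut at about 4.5% in these data, passing the limit was not always enough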
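Material: Human S1P3 NFAT-BLA reporter CHO cells | Incubation: Overnight plating, 4 h compound 37 °C, 2 h substrate RT | Signal: FRET β-lactamase substrate fluorescence, excitation 405 nm, 460/535 nm emission ratio, background-subtracted | Compound: 4.5 µM final, single dose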
SF1 activator – activators of human nuclear receptor SF-1; CHO-K1 Gal4-SF-1 LBD luciferase reporter; % increase over DMSO SF-1-specific signal; activation, % at 10 µM; Q13285; actives 1.9% (n = 65,000);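 active means activation above the mean activation of all tested compounds plus 3 SD, cut at about 50% in these data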
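Test system: transient Gal4-SF-1 LBD reporter, CHO-K1; Amount: 4,000 CHO-K1 cells per well; Doses: 10 µM only; Timing: compound exposure 20 h at 37 °C; Signal: luciferase light emission; Read-out basis: percent activation relative to DMSO median and mock-transfected background; Control set: DMSO negative control and −SF1 background wells; Replicates: one test per compound.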
S1P1 ag pot – S1P1 (human) agonism or agonism potentiation; P21453; AID 449; actives 0.57% (n = 56,000); activation, % at 9.5 µM; S1P1 CRE-bla cells, forskolin, beta-lactamase FRET, potentiator mode; S1P1 agonist co-added at EC20, 2 nM; 100% = saturating reference agonist, 0% = basal;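 active means activation above a cutoff set at the mean activation of all tested compounds plus 3 SD, cut at about 54% in these data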;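 further: forskolin at 4 µM as EC80 and the EC20 agonist is SEW2871; 100% = SEW2871 at its EC100 plus forskolin at EC80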
M1 agonist – agonists of M1 muscarinic receptor; B-score at 10 µM; CHO-M1 cells, Fluo-4 calcium fluorescence, agonist mode; hits give high values; AID 626; actives 3% (n = 64,000);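 active means fluorescence rise, raw or as B-score row- and column-corrected plate score, outside the 99.7% band of its plate's samples, either direction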
M1 antag confirm – confirmation of rat M1 muscarinic receptor antagonists; actives 43% (n = 1,700); calcium response (max-min fluorescence) at 10 µM; AID 677; shares compounds with M1 antagonist; CHO-M1 cells, Fluo-4 calcium, ACh EC80 antagonism; hits give low values;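 active means calcium response below the same-plate mean of wells given acetylcholine alone at its 80%-effect dose, minus 3 SD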;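 further: raw fluorescence intensity difference in arbitrary instrument units and not normalized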
mGluR4 antag – mGluR4 (human) activity, M1 antagonist secondary assay. shares compounds with M1 antagonist. actives 0.9% (n = 1,700). fluorescence response (max-min) at 10 µM. CHO-mGluR4 calcium flux, Fluo-4 fluorescence, glutamate EC80; hits give low values;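 active means fluorescence response below the plate's average for near-maximal glutamate wells, less 3 SD of those wells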;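 further: raw unnormalized fluorescence span taken in the window right after glutamate addition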
Starred values were filed as active, the others as inactive; · = no result shown.

SMILES	RORa activator	M1 antagonist	S1P3 ag	SF1 activator	S1P1 ag pot	M1 agonist	M1 antag confirm	mGluR4 antag
COC(=O)C(CC(=O)c1ccc(Br)cc1)n1ccnc1 (stereo not given)	-13.8	·	-0.7	-18.6	·	·	·	·
CCOC(=O)C1=C(N)OC2=C(C(=O)CC(C)(C)C2)C1c1ccco1 (stereo not given)	15.3	0.593	0.3	1.0	-2.3	0.789	·	·
O=C(CN1C2=NCCN2c2ccccc21)C12CC3CC(CC(C3)C1)C2	0.1	-9.33*	-1.4	-2.3	-19.8	-0.289	337*	153
Cc1cc(C)cc(N2CC34C=CC(O3)C(C(=O)OCC(=O)NCc3ccco3)C4C2=O)c1 (stereo not given)	-14.2	0.743	-0.3	-3.8	1.4	0.158	·	·
O=C(C1CCCN(Cc2ccccc2Br)C1)N1CCCCC1 (stereo not given)	-21.5	-2.32*	-1.0	-3.5	8.9	0.0548	397*	178
O=C(COC(=O)c1cccc(NC(=O)c2ccco2)c1)c1ccc(Br)cc1	18.4	0.0289	-1.0	6.4	-2.3	-0.404	·	·
O=C(Nc1cccc(Cl)c1)N(CCN1CCOCC1)Cc1cccc(Cl)c1	2.5	-2.41*	-0.9	-8.0	-14.4	1.02	255*	227
O=C(CC(c1ccccc1)c1cc(Cl)ccc1O)N1CCOCC1 (stereo not given)	-7.5	-2.56*	-0.3	-1.7	0.4	0.173	477	214
Cc1nc2c(o1)CCc1ccccc1C2N1CCN(C)CC1 (stereo not given)	-7.1	-14.7*	-2.2	-8.6	8.3	-0.625	20.1*	254
Fc1ccc2[nH]c3c(N4CCN(C5CCCCC5)CC4)ncnc3c2c1	-2.9	-1.01	-0.3	-6.0	0.9	-0.319	·	·
COc1cc(N2CN=c3s/c(=C\c4ccccn4)c(=O)n3C2)cc(OC)c1OC	-14.5	0.0267	-1.1	-17.4	-20.3	-0.446	·	·
CCOC(=O)C1CCN(CC(O)COc2ccc(C(=O)CC)cc2)CC1 (stereo not given)	4.4	-3.31*	1.4	18.2	-6.6	-0.198	569	212
O=S(=O)(Cc1ccccc1)NCc1cccnc1	-4.2	0.208	0.2	-3.0	-12.9	-0.878	·	·
O=c1[nH]c(CSc2nnc(NCCCN3CCOCC3)s2)nc2cc(Cl)ccc12	22.5	-0.664	0.4	-9.7	11.1	-0.0459	·	·
Cc1cc(C(=O)CSc2nnc(NCc3ccccc3)s2)c(C)n1C	6.1	-3.54*	-1.8	23.2	34.7	-0.381	488	249
Cn1c(-c2ccc3c(c2)OCO3)cnc1NCc1ccccc1	9.6	-5.3*	-0.9	67.8*	4.2	0.0775	295*	182
O=C(CSc1nc2ccccc2[nH]1)Nc1ccc2c(c1)OCCO2	12.2	0.59	-0.1	19.6	16.6	-0.0909	·	·
CSc1nsc(SCC(=O)N2CCCc3ccccc32)n1	-19.1	-0.443	0.1	-19.9	-0.6	0.298	·	·
COC(=O)c1ccccc1NC(=O)c1cc2sccc2n1C	5.5	-0.0187	-0.5	14.0	-23.2	-2.27	·	·
CCN1CCc2nc(SCC(=O)Nc3ccc(OC)cc3)c(C#N)cc2C1	-7.1	-0.733*	0.2	-5.2	-6.6	-0.0455	511	219
O=C(CSc1ccc2nnc(-c3cccnc3)n2n1)N1CCOCC1	-1.8	-0.276	-0.1	3.3	8.4	1.11	·	·
COc1ccc(OC)c(S(=O)(=O)Nc2ccc3oc4c(c3c2)C(=O)CCC4)c1	-10.8	-1.28*	-1.4	-14.8	21.2	-0.696	687	178
Cn1c(SCc2nc3ccccc3n2CCO)nc2ccccc21	-10.5	-2.56*	-0.2	-1.1	-0.1	-0.585	647	225
O=C(NC1CS(=O)(=O)CC1NCc1ccccc1)c1ccccc1 (stereo not given)	10.6	0.312	-0.2	-4.6	-3.3	-0.739	·	·
CCC(=Nc1ccc(Cc2ccncc2)cc1)c1c(O)n(C)c(=O)n(C)c1=O	-13.4	-2.87*	-1.2	-15.1	3.2	7.65	548*	224
SMILES	RORa activator	M1 antagonist	S1P3 ag	SF1 activator	S1P1 ag pot	M1 agonist	M1 antag confirm	mGluR4 antag
O=S(=O)(Nc1nc2ccccc2[nH]1)c1ccc(Cl)cc1	5.8	-16.4*	-0.5	-5.6	3.4	0.165	69.5*	246
Cn1c(-c2ccc3c(c2)OCO3)cnc1NCc1cccc(Cl)c1	6.1	-16.6*	-0.8	-3.0	18.2	-1.2	109*	221
O=C1c2ccccc2C(=O)N1CCSc1nncs1	0.4	-0.0586	0.1	12.7	-8.5	0.238	·	·
COc1ccc(/C(N)=C/C(=O)C(C)(C)C)cc1	42.3	-3.53*	-1.1	11.7	-25.2	-0.571	554	216
COC(=O)c1cc(Br)ccc1-c1ccc(/C=N/n2nnnc2N)o1	-17.7	-5.02*	-1.9	-16.2	12.7	1.85	450	206
CC(=O)OCc1c(COC(C)=O)[n+](=O)c2ccccc2n1[O-]	-8.7	-2.62*	-3.1	-6.5	-1.9	-0.0693	634	267
Cn1c(=O)c2c(nc(Br)n2Cc2c(F)cccc2Cl)n(C)c1=O	-19.9	1.16	0.2	-1.6	-13.5	0.129	·	·
CCOC(=O)c1[nH]c2ccc(OC)cc2c1NC(=O)CCN1CCCC(C)C1 (stereo not given)	-11.7	-3.59*	-3.8	-9.6	-0.4	0.154	370*	242
Cc1ccc(C(=O)C2COC(=O)C2)cc1 (stereo not given)	-1.0	0.473	·	2.6	·	-0.523	·	·
Cc1cc(OCC(=O)Nc2ccc(S(=O)(=O)N3CCN(C)CC3)cc2)cc(C)c1Cl	0.7	-1.74*	-1.1	-3.4	·	0.0092	377*	206
CCOC(=O)c1ccc(CNC(=O)c2n[nH]c(=O)c3ccccc23)o1	-16.4	0	-0.6	-5.7	·	1.31	·	·
CCOC(=O)c1[nH]c2ccc(Br)cc2c1NC(=O)CCN1CCCCC1	-14.8	-14.6*	-1.5	-10.0	26.0	-0.575	25.4*	143*
CCC1CCCCN1C(=O)CSc1nnc(-c2ccc(Cl)cc2)o1 (stereo not given)	28.1	-1.06	-1.3	2.3	5.3	-1.71	·	·
CNC(=O)C1CC(=O)N(Cc2ccc3c(c2)OCO3)C(=Nc2ccc(OC)cc2)S1 (stereo not given)	-12.0	0.501	-1.5	-16.4	-5.1	-0.768	·	·
CC1CCCCN1CCNC(=O)c1cnn2ccccc12 (stereo not given)	3.8	-0.18	-1.0	1.1	-24.9	-0.00812	·	·
CC1=CC(=C2C(=O)c3ccccc3C2=O)C=C(C)O1	57.3*	-1.14*	-0.2	41.5	-3.9	0.0931	546	204
Cc1ccc(NC(=O)N2CCCN(Cc3ccc(F)cc3)C2)cc1C	18.9	-5.11*	-1.0	-15.4	8.1	-0.322	592	283
